The list is not random: actives were taken first. Their share in the collection is about 2.1%.
Runt-CBFb FRET: inhibitors of human RUNX1 Runt domain binding to CBFb; Q01196+Q13951; Cerulean-Runt/Venus-CBFb FRET ratio 530/480, 1 h; inhibition, % at 20 µM; 220,000 tested, 0.46% active;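 active = inhibition over about 50% at 20 µM in the single-dose screen, limit read from the data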;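 also: 0% = DMSO wells and 100% = excess unlabeled CBFb competitor control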
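Measured by: fluorescence energy transfer, 422 nm excitation, 530/480 nm emission; Assay system: Cerulean-Runt domain; Medium: Tris pH 7.5 buffer with BSA; Measure: loss of energy transfer signal; Controls: 5 µM unlabeled CBFb as full-inhibition high control; Incubation: protein complex preformed 1 h, compound exposure 1 h, room temperature, dark.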
Runt-SMMHC FRET: Runt domain-CBFb-SMMHC interaction inhibition; Q01196+Q13951; Cerulean-Runt/Venus-CBFb-SMMHC FRET ratio 530/480, 1 h; inhibition, % at 20 µM; 220,000 tested, 0.74% active; AID 1434;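 active = mean inhibition across duplicate retests at 20 µM reaching about 50%, limit read from the data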;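 also: 0% = DMSO wells and 100% = wells with excess untagged CBFb-SMMHC; inhibitors lower the FRET ratio by blocking Runt binding to CBFb-SMMHC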
p97 inhibitor: blocks human p97 ATPase activity; recombinant p97 ATPase, Kinase-Glo ATP luminescence, 3 h; P55072; 220,000 tested, 0.42% active; inhibition, % at 8 µM; AID 1481; in the data active = inhibition above about 15%;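 also: 0% = DMSO vehicle and 100% = wells lacking enzyme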
Target sequence (P55072 whole entry, looked up): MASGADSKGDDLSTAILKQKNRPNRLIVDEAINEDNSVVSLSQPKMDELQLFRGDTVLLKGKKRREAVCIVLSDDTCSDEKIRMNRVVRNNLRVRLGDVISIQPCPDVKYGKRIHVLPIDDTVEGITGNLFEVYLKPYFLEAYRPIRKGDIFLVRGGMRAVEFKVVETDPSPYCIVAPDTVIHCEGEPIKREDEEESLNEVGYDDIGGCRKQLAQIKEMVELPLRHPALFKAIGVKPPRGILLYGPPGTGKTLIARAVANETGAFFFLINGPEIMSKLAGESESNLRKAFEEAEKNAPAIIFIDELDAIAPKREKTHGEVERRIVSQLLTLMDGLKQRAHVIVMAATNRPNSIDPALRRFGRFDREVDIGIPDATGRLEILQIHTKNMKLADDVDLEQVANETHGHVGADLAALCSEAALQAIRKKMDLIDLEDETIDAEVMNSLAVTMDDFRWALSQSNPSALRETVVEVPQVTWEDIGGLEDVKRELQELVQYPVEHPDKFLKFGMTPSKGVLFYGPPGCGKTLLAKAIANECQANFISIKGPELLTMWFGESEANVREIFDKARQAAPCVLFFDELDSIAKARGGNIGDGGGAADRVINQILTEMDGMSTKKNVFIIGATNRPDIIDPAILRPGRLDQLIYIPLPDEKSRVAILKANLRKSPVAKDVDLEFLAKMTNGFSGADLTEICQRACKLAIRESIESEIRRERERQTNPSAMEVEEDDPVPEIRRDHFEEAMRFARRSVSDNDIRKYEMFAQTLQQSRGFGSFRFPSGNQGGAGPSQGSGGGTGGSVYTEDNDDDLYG
RanGTP-Imp inh: disruptors of Ran-importin-beta complex formation – biochemical, FRET, CFP-Ran, YFP-importin-beta, homogeneous, primary screen; cell-free CFP-Ran/YFP-importin-beta FRET ratio; inhibition, % (concentration not given with the values); 300,000 tested, 1.1% active;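 active = more than half of the replicate wells show a fall in the fluorescence ratio signal beyond about 16%, limit read from the data, passing the limit was not always enough; inconclusive = exactly half of the replicate wells pass the set limit; inactive = fewer than half of replicates pass the limit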;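 also: 0% = DMSO wells and 100% = Ran loaded with GDP instead of GTP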
Hck-Nef inh: inhibitors of human Hck kinase activated by Nef. inhibition, % at 20 µM. Recombinant Hck-YEEI plus Nef, Z-Lyte FRET kinase assay. 220,000 tested, 0.68% active. AID 463187. P08631;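 active = Hck-Nef kinase inhibition above about 50%, limit read from the data; inactive = inhibition below that limit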;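 also: 0% = DMSO with Hck plus Nef and 100% = Hck alone without Nef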
Tb hexokinase: T. brucei hexokinase 1 inhibition. inhibition, % at 10 µM. AID 1430. 220,000 tested, 0.11% active. recombinant TbHK1, G6PDH-coupled NADH A340;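 active = inhibition of 50% or more in the single-dose primary screen; inactive = inhibition below 50%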
G6PDH ctr: inhibits Leuconostoc G6PDH, counter-screen for TbHK1 inhibitors. AID 2516. 210 tested, 7% active. purified G6PDH, NADH absorbance, 1 h. inhibition, % at 10 µM. shares compounds with Tb hexokinase;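 active = at least 50% inhibition in the glucose-6-phosphate dehydrogenase coupled counterscreen; inconclusive = no clear call, values can overlap the other calls; inactive = inhibition below 50%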
TbHK1 rescreen: T. brucei hexokinase 1 inhibition, rescreen; shares compounds with Tb hexokinase; recombinant TbHK1, G6PDH-coupled NADH A340 absorbance; inhibition, % at 10 µM; 210 tested, 10% active; AID 2560;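 active = inhibition of at least 50% in both of the two screening runs; inconclusive = at least 50% in one run, below 50% in the other; inactive = inhibition below 50% in both runs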;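 also: 0% and 100% set by the maximum and minimum signal control wells on each plate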
An asterisk follows results filed as active.

How did O=C(CCN1C(=O)c2ccccc2C1=O)N1CCN(Cc2ccccc2)CC1 do in these assays?
Runt-CBFb FRET: 1.3; Runt-SMMHC FRET: 0.5; p97 inhibitor: -2.0; RanGTP-Imp inh: 9.9; Hck-Nef inh: 0.8; Tb hexokinase: -11.9

Results for Cc1nnc(N2CCc3ccccc3C2)[nH]c1=O ?
Runt-CBFb FRET: 0.3; Runt-SMMHC FRET: -4.3; p97 inhibitor: -1.6; RanGTP-Imp inh: -0.9; Hck-Nef inh: 2.3; Tb hexokinase: 4.3

Results for Cc1cccc(C)c1NC(=O)CSc1nnc(-c2ccoc2C)n1C ?
Runt-CBFb FRET: -1.1; Runt-SMMHC FRET: 0.6; p97 inhibitor: -4.5; RanGTP-Imp inh: -3.0; Hck-Nef inh: 6.6; Tb hexokinase: 66.7*; G6PDH ctr: 2.9; TbHK1 rescreen: -1.7

Results for CN(C)c1ccc(C(=S)N2CCOCC2)cc1 ?
Runt-CBFb FRET: 4.0; Runt-SMMHC FRET: 6.0; p97 inhibitor: -4.7; Hck-Nef inh: 7.5; Tb hexokinase: 68.9*; G6PDH ctr: -19.8; TbHK1 rescreen: -30.1

How did CCOC(=O)c1c(NC(=O)CSc2nnc(-c3ccncc3)n2Cc2ccco2)sc(C)c1C do in these assays?
Runt-CBFb FRET: -6.9; Runt-SMMHC FRET: -0.9; p97 inhibitor: -8.9; RanGTP-Imp inh: 1.8; Hck-Nef inh: 0.7; Tb hexokinase: -15.7

What do the screens show for `COc1ccccc1C1CCN(C(=O)c2cccs2)CC1`?
Runt-CBFb FRET: -0.4; Runt-SMMHC FRET: -2.2; p97 inhibitor: -3.9; RanGTP-Imp inh: -5.4; Hck-Nef inh: 11.3; Tb hexokinase: 50.2*; G6PDH ctr: -2.8; TbHK1 rescreen: -1.5

Results for CC(C)c1ccc(S(=O)(=O)N2CCN(CC(=O)Nc3ccc4c(c3)OCO4)CC2)cc1 ?
Runt-CBFb FRET: -2.6; Runt-SMMHC FRET: -2.3; p97 inhibitor: 0.4; Hck-Nef inh: -9.8; Tb hexokinase: 3.5

How did NC(=O)C1CCN(C(=O)c2cc(S(=O)(=O)N3CCOCC3)c(Cl)cc2Cl)CC1 do in these assays?
Runt-CBFb FRET: 1.9; Runt-SMMHC FRET: -1.8; p97 inhibitor: 8.4; RanGTP-Imp inh: 1.4; Hck-Nef inh: 6.5; Tb hexokinase: 68.5*; G6PDH ctr: -8.3; TbHK1 rescreen: -2.6

What do the screens show for `NS(=O)(=O)c1ccc(NC(=O)CSc2nnc(-c3cnccn3)n2-c2ccccc2)cc1`?
Runt-CBFb FRET: 0.7; Runt-SMMHC FRET: -2.1; p97 inhibitor: 3.5; RanGTP-Imp inh: -0.6; Hck-Nef inh: -7.9; Tb hexokinase: -1.7

How did COc1cc(C2C(C#N)=C(N)Oc3cc(N(C)C)ccc32)cc2c1OCO2 (stereo unspecified) do in these assays?
Runt-CBFb FRET: -8.8; Runt-SMMHC FRET: 13.2; p97 inhibitor: 5.5; RanGTP-Imp inh: 26.9*; Hck-Nef inh: 4.7; Tb hexokinase: 59.1*; G6PDH ctr: -7.4; TbHK1 rescreen: -12.7

What do the screens show for `Cc1ccc(-c2nnc3c4ccccc4c(C)nn23)cc1NC(=O)CN1CCOCC1`?
Runt-CBFb FRET: 1.2; Runt-SMMHC FRET: -0.8; p97 inhibitor: -2.9; RanGTP-Imp inh: -1.1; Hck-Nef inh: 5.7; Tb hexokinase: 51.5*; G6PDH ctr: -19.9; TbHK1 rescreen: -11.0

What do the screens show for `CC1=CC2=NC(=O)CC(C)(C(=O)N(CC(=O)NC(C)C)C3CCCC3)N2C=C1` (stereo unspecified)?
Runt-CBFb FRET: -0.3; Runt-SMMHC FRET: -2.0; p97 inhibitor: -2.5; RanGTP-Imp inh: -11.4; Hck-Nef inh: 26.2; Tb hexokinase: -1.0

Results for O=C(NNC(=O)C1CCN(S(=O)(=O)c2ccc(Cl)cc2)CC1)c1ccccc1 ?
Runt-CBFb FRET: 1.3; Runt-SMMHC FRET: -0.8; p97 inhibitor: 6.1; RanGTP-Imp inh: -2.8; Hck-Nef inh: 0.0; Tb hexokinase: 35.3

How did COC(=O)/C(C#N)=C/c1c(N2CCN(c3ccccc3)CC2)nc2c(C)cccn2c1=O do in these assays?
RanGTP-Imp inh: 2.9

What do the screens show for `CC(=O)c1ccc(NC(=O)C2CC(c3ccc(F)cc3)=NO2)cc1` (stereo unspecified)?
Runt-CBFb FRET: 1.1; Runt-SMMHC FRET: 0.5; p97 inhibitor: 3.2; RanGTP-Imp inh: 0.6; Hck-Nef inh: 3.5; Tb hexokinase: 51.9*; G6PDH ctr: 2.2; TbHK1 rescreen: 7.6

What do the screens show for `O=C1CN(C(=O)COC(=O)CCC(=O)c2ccc3c(c2)OCCO3)c2ccccc2N1`?
Runt-CBFb FRET: -0.1; Runt-SMMHC FRET: -2.9; p97 inhibitor: -0.7; RanGTP-Imp inh: -3.5; Hck-Nef inh: 6.7; Tb hexokinase: 50.1*; G6PDH ctr: -5.8; TbHK1 rescreen: -4.7

Results for CC(C)(C)c1cc(C(=O)N/N=C/c2cc3c(cc2Br)OCO3)n[nH]1 ?
RanGTP-Imp inh: 1.1

Results for CC(=O)OCc1nc2ccccc2s1 ?
Runt-CBFb FRET: -0.5; Runt-SMMHC FRET: 1.0; p97 inhibitor: 3.9; RanGTP-Imp inh: inconclusive; Hck-Nef inh: 0.7; Tb hexokinase: -2.9

What do the screens show for `C=CCNC(=O)CC(C)C(CCCCC)C(=O)O` (stereo unspecified)?
Runt-CBFb FRET: 2.0; Runt-SMMHC FRET: 1.2; p97 inhibitor: 1.3; RanGTP-Imp inh: 1.6; Hck-Nef inh: 2.2; Tb hexokinase: 50.3*; G6PDH ctr: -9.0; TbHK1 rescreen: 2.8

Results for CCC(=O)NC(c1cccs1)c1cc([N+](=O)[O-])c2cccnc2c1O (stereo unspecified) ?
Runt-CBFb FRET: 7.1; Runt-SMMHC FRET: 3.5; p97 inhibitor: -2.3; RanGTP-Imp inh: -1.5; Hck-Nef inh: 0.6; Tb hexokinase: 52.1*; G6PDH ctr: -23.4; TbHK1 rescreen: 6.3

How did CCC1Oc2ccccc2N(CC(=O)Nc2ccccc2OC)C1=O (stereo unspecified) do in these assays?
Runt-CBFb FRET: -2.5; Runt-SMMHC FRET: 1.5; p97 inhibitor: -1.8; RanGTP-Imp inh: -3.4; Hck-Nef inh: 1.7; Tb hexokinase: 50.7*; G6PDH ctr: 1.6; TbHK1 rescreen: 0.1

What do the screens show for `Cc1cccc(NC(=S)NNC(=O)c2cc3c(s2)CCC(C)C3)c1C` (stereo unspecified)?
Runt-CBFb FRET: -0.8; Runt-SMMHC FRET: -0.3; p97 inhibitor: 1.3; RanGTP-Imp inh: -2.5; Hck-Nef inh: 2.9; Tb hexokinase: 70.6*; G6PDH ctr: -34.1; TbHK1 rescreen: -1.5

Results for CC(C)CNC(=O)NC1C(NC(=O)NCC(C)C)N(C)C(=O)N1C (stereo unspecified) ?
Runt-CBFb FRET: -0.6; Runt-SMMHC FRET: -3.9; p97 inhibitor: 3.1; RanGTP-Imp inh: 3.1; Hck-Nef inh: 5.6; Tb hexokinase: 56.7*; G6PDH ctr: -9.3; TbHK1 rescreen: -1.7

Results for CC1SCC(NC(=O)c2ccc(Cl)cc2)CS1 (stereo unspecified) ?
Runt-CBFb FRET: 1.3; Runt-SMMHC FRET: -4.8; p97 inhibitor: 0.8; RanGTP-Imp inh: 2.2; Hck-Nef inh: 2.3; Tb hexokinase: 50.9*; G6PDH ctr: -0.6; TbHK1 rescreen: 0.2

Bioassay records: PubChem BioAssay, several laboratories
